Like-named read-outs stand apart in the source and are kept apart here.
Key:
[1] = Baseline dynamic PET imaging in non-human primate; assay type: in vivo, rhesus monkey (Macaca mulatta); details: rhesus monkey, i.v. 185 MBq
Outline: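 Rhesus monkey sedated with ketamine (15 mg/kg i.m.) plus glycopyrrolate (0.01 mg/kg i.m.), intubated, and kept under isoflurane (0.5–2.0%) in 40% oxygen/air. CT scan for attenuation correction. The [18F] tracer (185 MBq, <1.0 microgram mass) was given as a slow i.v. bolus (~20 s) with saline flush. Dynamic 90-min scan in 27 frames, FBP-reconstructed with full corrections. Whole-brain ROI time-activity curve in SUV.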

[2] = Dynamic PET imaging in wild-type mice; assay type: in vivo, mouse; details: wt male mice
Outline: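 Three male C57BL/6 mice (7.5 months, 29–32 g) given an i.v. bolus of the [18F] tracer (9.1 ± 1.1 MBq; Am 18 ± 10 GBq/μmol). 60-min dynamic PET/MRI in 33 frames, FBP reconstruction. Decay-corrected, no attenuation or scatter correction. Whole-brain TAC via MR template atlas; SUV = regional radioactivity normalised to injected activity and body weight.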

[3] = Radiometabolite analysis of blood samples in non-human primate; assay type: in vivo, rhesus monkey (Macaca mulatta); details: rhesus monkey blood, 10 min
Outline: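 Anesthetised rhesus monkey given 185 MBq of the [18F] tracer as an i.v. bolus. Venous blood (~3 mL) drawn via saphenous catheter at 2, 10, 30, 45 and 90 min post-injection. Samples analysed by radio-HPLC for radiolabelled metabolites and the time-varying fraction of unmetabolized parent tracer.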

[4] = Dynamic PET imaging in healthy rats; assay type: in vivo, rat
Outline: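 Two healthy Sprague-Dawley rats, 3 months old (male 358 g, female 241 g), injected i.v. with 15.5 and 16.5 MBq of the [18F] tracer (Am 19 and 8 GBq/μmol). 120-min dynamic PET/MRI in 39 frames, FBP with Hann filter. Decay-corrected, without attenuation or scatter correction. Whole-brain TAC from MR template atlas; SUV normalised to injected activity and body weight.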

[5] = Lipophilicity by shake-flask method; assay type: physicochemical; details: 1-octanol
[6] = rat
[7] = molecular target: T1, melatonin binding site (MT3 (ML2)) on quinone dehydrogenase 2 (Mesocricetus auratus, UniProt A0ABM2YAB8); assay: Off-target selectivity screen; details: 1.0 μM, specific radioligand
T1 sequence (A0ABM2YAB8 1-231): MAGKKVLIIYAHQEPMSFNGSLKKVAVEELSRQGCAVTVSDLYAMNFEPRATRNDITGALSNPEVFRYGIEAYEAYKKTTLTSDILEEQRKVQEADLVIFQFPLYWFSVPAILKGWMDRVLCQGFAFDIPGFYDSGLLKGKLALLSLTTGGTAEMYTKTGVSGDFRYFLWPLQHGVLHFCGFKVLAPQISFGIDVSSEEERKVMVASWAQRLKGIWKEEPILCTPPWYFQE

[8] = system: 93 CNS receptors and enzymes, including MAO-A and MAO-B; assay: Off-target selectivity screen; assay type: binding; details: 93 proteins including MAO-A and MAO-B, 1.0 μM
[9] = molecular target: P-glycoprotein (Homo sapiens, UniProt P08183); details: MDCK-MDR1
Chain of P-glycoprotein (P08183 whole entry): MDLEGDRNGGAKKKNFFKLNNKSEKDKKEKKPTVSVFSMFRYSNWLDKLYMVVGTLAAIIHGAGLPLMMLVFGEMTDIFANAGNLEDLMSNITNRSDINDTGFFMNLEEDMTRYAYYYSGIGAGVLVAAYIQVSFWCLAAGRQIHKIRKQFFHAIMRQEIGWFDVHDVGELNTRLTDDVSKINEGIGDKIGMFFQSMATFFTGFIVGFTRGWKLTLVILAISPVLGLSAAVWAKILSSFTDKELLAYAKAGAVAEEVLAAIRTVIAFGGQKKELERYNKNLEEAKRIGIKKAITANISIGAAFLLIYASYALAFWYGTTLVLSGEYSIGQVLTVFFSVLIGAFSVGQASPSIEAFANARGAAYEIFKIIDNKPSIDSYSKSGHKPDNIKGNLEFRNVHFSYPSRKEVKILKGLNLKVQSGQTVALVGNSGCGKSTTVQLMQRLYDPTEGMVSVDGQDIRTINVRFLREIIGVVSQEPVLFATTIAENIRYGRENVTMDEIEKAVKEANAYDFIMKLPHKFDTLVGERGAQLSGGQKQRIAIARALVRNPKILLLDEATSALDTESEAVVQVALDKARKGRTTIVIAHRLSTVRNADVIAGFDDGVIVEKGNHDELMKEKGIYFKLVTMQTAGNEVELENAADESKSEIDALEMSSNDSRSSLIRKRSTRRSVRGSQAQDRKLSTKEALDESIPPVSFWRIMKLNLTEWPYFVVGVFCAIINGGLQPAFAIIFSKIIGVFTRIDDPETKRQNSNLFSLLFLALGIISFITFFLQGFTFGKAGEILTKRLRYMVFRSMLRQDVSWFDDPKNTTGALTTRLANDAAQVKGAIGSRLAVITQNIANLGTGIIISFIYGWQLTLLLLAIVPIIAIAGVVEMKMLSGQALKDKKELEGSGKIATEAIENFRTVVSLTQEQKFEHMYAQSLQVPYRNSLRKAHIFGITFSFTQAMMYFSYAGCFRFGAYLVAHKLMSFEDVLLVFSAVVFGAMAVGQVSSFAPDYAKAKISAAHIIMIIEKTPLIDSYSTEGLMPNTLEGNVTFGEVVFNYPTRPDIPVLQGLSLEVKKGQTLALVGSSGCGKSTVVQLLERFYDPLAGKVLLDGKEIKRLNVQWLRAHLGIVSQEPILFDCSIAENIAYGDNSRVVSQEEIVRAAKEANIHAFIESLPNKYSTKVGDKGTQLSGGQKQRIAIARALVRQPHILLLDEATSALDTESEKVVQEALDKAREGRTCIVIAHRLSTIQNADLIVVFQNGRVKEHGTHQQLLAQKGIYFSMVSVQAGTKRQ

[10] = assay type: in vitro ADME; details: human
[11] = assay type: in vitro ADME; details: rat
[12] = human

| SMILES | peak brain activity [1] [SUV] | time to peak brain activity [1] [min] | brain activity after 25 min ([1]; after 25 min) | maximum radioactivity in whole brain ([2]; i.v. bolus 9.1 ± 1.1 MBq) [SUV] | whole brain radioactivity after 30 min ([2]; i.v., after 30 min) | fraction of unmetabolized parent [3] [%] | maximum radioactivity in whole brain ([4]; i.v. 15.5 and 16.5 MBq) [SUV] | whole brain radioactivity after 30 min ([4]; i.v., after 30 min) | logD7.4 [5] | free fraction in blood plasma [6] [%] | interaction with off-target [7] | affinity for off-targets [8] | efflux ratio (B-A/A-B) [9] | stability in liver microsomes [10] [mL/min/kg] | stability in liver microsomes [11] [mL/min/kg] | free fraction in blood plasma [12] [%] |
| --- | --- | --- | --- | --- | --- | --- | --- | --- | --- | --- | --- | --- | --- | --- | --- | --- |
| OCC1CCN(c2ccc(-c3cc4cc(O)ccc4[nH]3)c([18F])n2)CC1 [[^18F]CBD-2115] | 0.65 | ≤ 2 | below 0.2 SUV | 0.66 | below 0.1 SUV | 45 | 0.5 | below 0.1 SUV | 2.99 ± 0.15 | – | – | – | – | – | – | – |
| OCC1CCN(c2ccc(-c3cc4cc(O)ccc4[nH]3)c(F)n2)CC1 [CBD-2115] | – | – | – | – | – | – | – | – | – | 2.85 | specific interaction | no significant affinity | 0.98 | 8.56 | 63.84 | 2.70 |
